Test results taken from publication PMC6568187 (Theranostics, 2019).

How the values were obtained:
[1] = in DMSO; λex 730 nm; used as standard; listed as ICG; cited from earlier work
U87-MG cells [2] = test: Organelle co-localization; assay type: cell-based; details: 20 µM, 37 °C, DMEM/F12 with 10% FBS pH 7.4
How it was run: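 50,000 U87-MG cells were plated in chamber wells and adhered overnight. Then 20 μM test compound for 30 min, two PBS washes, organelle trackers (LysoTracker Green DND 26, MitoTracker Green FM, BODIPY FL C5-ceramide–BSA, ER Tracker Green), then NucBlue 10 min. Confocal imaging, 60x water objective. Lasers: 488 nm for organelle stains, 405 nm for nuclei, 633 nm for dye. Cells re-imaged after 24 h in FluoroBrite DMEM + 10% FBS; co-localization expressed as Pearson's R.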

Photophysical properties = assay type: physicochemical; details: 10 mM PBS buffer pH 7.4
How it was run: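 Dyes in 10 mM PBS pH 7.4, 1 cm cuvettes. Excitation 730 nm; integrated emission 740–900 nm, with maximum absorbance kept below 0.1. Quantum yield came from the gradient of integrated fluorescence vs absorbance over several concentrations, referenced to ICG in DMSO (Φ 0.13). Relative absorbance and fluorescence were compared at 5 µM in the same buffer.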

[3] = In vivo biodistribution and clearance; details: normal CD-1 mice, 25 nmol intravenous, imaging 0.5-4 h
most cell lines = details: read-out: IC50 (cytotoxicity); cited from earlier work
U87-MG cells [4] = test: Cytotoxicity assay; assay type: cell-based; details: read-out: IC50 (cytotoxicity), 72 h in the dark, AlamarBlue
How it was run: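 U87-MG cells grown in DMEM with 10% FBS at 37 °C, 5% CO2, passaged at 70% confluency. Seeded at 5000 cells/well and left overnight. DMSO stocks (0.02 M) were diluted in protein-free hybridoma medium (PFHM-II) to final 0.01–80 μM, then incubated 72 h. AlamarBlue added for 2 h; fluorescence read at Ex/Em 560/590 nm. Viability = background-corrected signal vs full-viability control ×100; n=5, mean ± SD.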

[5] = Solubility measurement by UV absorbance; assay type: physicochemical
How it was run: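 DMSO stocks (100 mM) were diluted to 0–1000 μM in 10 mM PBS pH 7.4 with 1% DMSO; H2O and DMEM ± 10% FBS were also tested. Samples were shaken in the dark 6 h at room temperature (25 °C), equilibrated overnight and centrifuged at 600 x g for 15 min. Supernatant absorbance was read at 780 nm against blank, in triplicate.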

[6] = Photostability under LED illumination; assay type: physicochemical; details: 780 nm LED
How it was run: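 Solutions in 10 mM PBS pH 7.4, and in H2O with 1% DMSO, were left open to air and illuminated with a 780 nm LED. Dyes were used either equimolar (20 µM) or diluted to equal absorbance at 780 nm (1.7–2.7 µM). Absorbance at 780 nm was read every 10 min up to 60 min and plotted against time.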

[7] = Aggregation: concentration dependence of absorbance spectra; assay type: physicochemical; details: 1.25 - 20 µM in 10 mM pH 7.4 PBS buffer

SMILES | Φ (fluorescence quantum yield) of the standard [1] | localization after time 0.5 h (U87-MG cells [2]) | localization after time 24 h (U87-MG cells [2]) | brightness (εmax x Φ) (Photophysical properties) | εmax (Photophysical properties) | λabs (Photophysical properties) | λem (Photophysical properties) | ∆λ (Stokes' shift) (Photophysical properties) | relative brightness (Photophysical properties; relative to A) | Φ (fluorescence quantum yield) (Photophysical properties; λex 730 nm, standard A in DMSO) | organ signal / excretion [3] | IC50 (most cell lines) | IC50 (U87-MG cells [4]) | solubility (soluble up to) ([5]; 10 mM pH 7.4 PBS buffer) | concentration at which it begins to aggregate ([5]; H2O) | solubility ([5]; in water, 25 °C) | photostability ([6]; 1 h, A 2.7 µM, B 2 µM, 1 1.7 µM (same absorbance at 780 nm), 10 mM pH 7.4 PBS) | photodecomposition t1/2 ([6]; same absorbance at 780 nm, 10 mM pH 7.4 PBS buffer) | H-aggregation from absorbance spectra [7]
CC1(C)C(/C=C/C=C/C=C/C=C2\N(CCCCS(=O)(=O)O)c3ccc4ccccc4c3C2(C)C)=[N+](CCCCS(=O)(=O)[O-])c2ccc3ccccc3c21 [compound A, indocyanine green] | 0.13 | golgi and ER | golgi and lysosome |  |  |  |  |  |  |  |  |  |  |  |  |  |  |  | 
CC1(C)C(/C=C/C2=C(Cl)C(=C/C=C3\N(CCCCCC(=O)O)c4ccccc4C3(C)C)/CCC2)=[N+](CCCCCC(=O)O)c2ccccc21 [compound B] |  | mitochondria | mitochondria and lysosome | 3689 | 149940 cm^-1M^-1 | 775 nm | 799 nm | 24 nm | 1.90 | 0.025 | high signal in the liver and low signal in duodenum even after 4 h post-injection | ~20 µM | 19.1 ± 1.01 µM | ≥ 1000 µM | 100 µM | much less soluble | least stable and decomposed | < 10 min | blue-shifted shoulder
